For ten compounds, IC50 and LD50 results are on record in ChEMBL document CHEMBL1159129, “Novel amidino substituted 2-phenylbenzothiazoles: synthesis, antitumor evaluation in vitro and acute toxicity testing in vivo” (Bioorg Med Chem, 2010).

One series deals with SW-620. In words: Growth inhibition of human SW620 cells after 72 hrs by MTT assay. Type of series: functional, cell-based. To be noted: SW-620, 72 h. The method, boiled down:
(§1)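 Modified NCI protocol. Cells were plated on day 0 at 1-3 × 10^4 cells/mL according to doubling time. Agents were dissolved in DMSO (stock 4 × 10^-2 M) and serially diluted 10-fold in medium (10^-8–10^-4 M), with 72 h exposure. Viability by MTT (mitochondrial dehydrogenase). Four wells, three independent runs. IC50 from linear regression of the two concentrations flanking 50% growth.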
(Formazan colour is commonly taken as a measure of viable cells.)

For the next series, the system named is MCF7. The series can be described thus: Growth inhibition of human MCF7 cells after 72 hrs by MTT assay. Type of series: functional, cell-based. The following applies: MCF7, 72 h. The method, boiled down:
as §1

The subject of the next series is NCI-H460. In words: Growth inhibition of human H460 cells after 72 hrs by MTT assay. The following applies: NCI-H460, 72 h. Type of series: functional, cell-based. A digest of the protocol:
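H460 lung carcinoma cells grown as monolayers in DMEM with 10% FBS, 2 mM glutamine, penicillin/streptomycin, 5% CO2, 37 °C. Seeded day 0 at 1-3 × 10^4 cells/mL. DMSO stocks (4 × 10^-2 M) were diluted in medium to five 10-fold concentrations, 10^-8 to 10^-4 M, for 72 h. MTT read-out, quadruplicate, three experiments. IC50 by linear regression of concentrations bracketing 50% growth.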

A further series relates to MOLT-4. The series can be described thus: Growth inhibition of human MOLT4 cells after 72 hrs by MTT assay. The following applies: MOLT-4, 72 h. Type of series: functional, cell-based. The method, boiled down:
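MOLT-4 leukemia cells grown in suspension in RPMI with 10% FBS, 2 mM glutamine, penicillin/streptomycin, 5% CO2, 37 °C. Inoculated at 1-3 × 10^4 cells/mL. Compounds from 4 × 10^-2 M DMSO stock were tested at 10^-8 to 10^-4 M (10-fold steps) for 72 h, then MTT. Quadruplicates in three experiments. IC50 interpolated by linear regression around 50% growth; '>' highest concentration when not reached.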

The next series concerns HCT-116. In words: Growth inhibition of human HCT116 cells after 72 hrs by MTT assay. The following applies: HCT-116, 72 h. Type of series: functional, cell-based. The method, boiled down: as §1
Series [1] can be described thus: Acute toxicity in po dosed BALB/c mouse. In kind it is organism-based. To be noted: in vivo. A digest of the protocol:
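Female nulliparous, non-pregnant BALB/c mice, 12 weeks old, housed singly; food withheld 3-4 h before and 1-2 h after dosing. Single gavage dose in physiological saline (sonicated 15 min at 69 °C just before use), 0.5 mL/25 g body mass. OECD 425 up-and-down procedure, one animal per 24 h, dose adjusted by prior outcome; LD50 by maximum likelihood (AOT425StatPgm), 95% confidence interval.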

A word on the IC50: it is the concentration that gives 50% inhibition. Lower therefore signals higher potency. Turning to `O=[N+]([O-])c1ccc2nc(-c3ccc(C4=NCCN4)cc3)sc2c1`, the 50% inhibitory concentration (IC50) was 2000 nM in the series with SW-620; 3000 nM in the series on MCF7; 3000 nM with NCI-H460; 2000 nM with MOLT-4; 3000 nM in the series on HCT-116.

Regarding `N=C(N)c1ccc(-c2nc3ccc([N+](=O)[O-])cc3s2)cc1`, the IC50 in the series with SW-620 worked out at 2000 nM; in the series with MCF7 it was 1000 nM; in the series on NCI-H460 it was 1000 nM; with MOLT-4, 1000 nM; in the series with HCT-116, 1000 nM.

Turning to `N=C(N)c1ccc2nc(-c3ccc([N+](=O)[O-])cc3)sc2c1`, the IC50 in the series on SW-620 came out at 2000 nM; in the series with MCF7 it was 2000 nM; in the series on NCI-H460 it was 1000 nM; in the series with MOLT-4, 2000 nM; in the series on HCT-116, 2000 nM.

As for `c1cc(-c2nc3ccc(C4=NCCN4)cc3s2)ccc1C1=NCCN1`, the half-maximal inhibitory concentration (IC50) with SW-620 was determined as 800 nM; in the series with MCF7 it was 1000 nM; with NCI-H460 it was 2000 nM; in the series on MOLT-4, 3000 nM; in the series with HCT-116, 2000 nM.

One may read the LD50 as the dose at which mortality reaches 50%. The low end stands for a more toxic substance, the high end for a less toxic substance. For `Cl.N=C(N)c1ccc2nc(-c3ccc(N)cc3)sc2c1`, the median lethal dose (LD50) in series [1] came out at 67.3 mg/kg. In addition, the IC50 came to 7000 nM in the series with SW-620; 9000 nM in the series on MCF7; 4000 nM in the series with NCI-H460; 3000 nM in the series on MOLT-4; 10000 nM in the series with HCT-116.

As to `Cl.Nc1ccc2nc(-c3ccc(C4=NCCN4)cc3)sc2c1`, in series [1], the median lethal dose (LD50) turned out to be 250 mg/kg. For the same compound, the IC50 in the series on SW-620 was 300 nM; with MCF7, 1000 nM; in the series on NCI-H460, 300 nM; with MOLT-4, 1000 nM; in the series with HCT-116, 1000 nM.

Take `O=[N+]([O-])c1ccc(-c2nc3ccc(C4=NCCN4)cc3s2)cc1`: the concentration for half-maximal inhibition (IC50) with SW-620 is 7000 nM; with MCF7, 11000 nM; with NCI-H460, 4000 nM; with MOLT-4, 17000 nM; in the series on HCT-116 it was 8000 nM.

For the compound `Cl.Nc1ccc(-c2nc3ccc(C4=NCCN4)cc3s2)cc1`, the LD50 in series [1] came to 696 mg/kg. In addition, the IC50 in the series on SW-620 amounted to 700 nM; in the series on MCF7, 1700 nM; in the series on NCI-H460, 400 nM; in the series with MOLT-4 it was 1000 nM; in the series with HCT-116, 1000 nM.

With `N=C(N)c1ccc(-c2nc3ccc(C(=N)N)cc3s2)cc1`, the IC50 in the series with SW-620 is more than 100000 nM; with MCF7, 11000 nM; with NCI-H460, 78000 nM; with MOLT-4, more than 100000 nM; in the series with HCT-116, 64000 nM.

In the case of `Cl.N=C(N)c1ccc(-c2nc3ccc(N)cc3s2)cc1`, the LD50 in series [1] is 250 mg/kg. In addition, the IC50 in the series on SW-620 was determined as 4000 nM; in the series on MCF7, 200 nM; with NCI-H460 it was 200 nM; in the series with MOLT-4, 2000 nM; with HCT-116, 3000 nM.
